Bioassay records: PubChem BioAssay, The Scripps Research Institute Molecular Screening Center
Compounds with a hit are over-represented: about 4.6% of the library has one in this group of screens.
OX1R antag-1: OX1R (HCRTR1) antagonists, primary screen, fluorescence, CHO/OX1R cells, Fluo-8 calcium, orexin A; Orexin/Hypocretin receptor type 1 (Homo sapiens), O43613; Fluo-8 calcium fluorescence; inhibition, % at 5 µM; 330,000 tested, 0.43% active; AID 434989, 2010;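 active means inhibition above its plate's threshold, mean inhibition of all tested compounds on the plate plus 3 SD, cut at about 37% in these data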;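 further: 0% = orexin A challenge wells and 100% = SB-334867-A antagonist wells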
Target sequence (O43613 whole entry, looked up): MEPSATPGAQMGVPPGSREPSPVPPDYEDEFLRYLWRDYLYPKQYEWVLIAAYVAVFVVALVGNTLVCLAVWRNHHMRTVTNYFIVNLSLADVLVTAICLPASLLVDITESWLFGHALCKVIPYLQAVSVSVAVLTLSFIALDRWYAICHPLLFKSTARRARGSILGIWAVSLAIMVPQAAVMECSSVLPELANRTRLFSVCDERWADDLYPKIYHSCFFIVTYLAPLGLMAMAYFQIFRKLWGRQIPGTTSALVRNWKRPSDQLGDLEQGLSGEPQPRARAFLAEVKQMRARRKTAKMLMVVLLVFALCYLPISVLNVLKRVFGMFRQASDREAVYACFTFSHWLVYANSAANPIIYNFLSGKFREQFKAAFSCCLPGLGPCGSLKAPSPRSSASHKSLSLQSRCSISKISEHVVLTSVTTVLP
TAAR1 agonist: human TAAR1 agonists, primary screen, Fluo-8 calcium fluorescence, CHO RD-HGA16 cells | 360,000 tested, 0.99% active | vehicle wells 0%, saturating PEA agonist 100% | Trace amine-associated receptor 1 (Homo sapiens), Q96RJ0 | activation, % at 3 µM;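 active means activation above the mean activation of all test compounds in the run plus 3 SD, cut at about 38% in these data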
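Test system: RD-HGA16 (CHO) cells co-expressing Gα16 and hTAAR1 / Benchmarks: DMSO vehicle as 0%, PEA at EC100 as 100% / Repeats: no replicates (n 1) / Measure: % activation from peak over basal fluorescence ratio, DMSO-to-PEA scaled / Timing: 17-24 h plating, Fluo-8 75 min 37 °C, 30 min RT / Technique: kinetic Fluo-8 calcium fluorescence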
CHO parental Ca: ATP-evoked calcium signal inhibitors, parental CHO, primary screen, counter-screen for OX1R antagonist project, cell-based, fluorescence, Fluo-8 calcium dye; inhibition, % at 5.6 µM; parental CHO-K1, ATP-induced calcium, Fluo-8 fluorescence; 330,000 tested, 0.63% active; AID 463079, 2010;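 active means inhibition above that plate's mean sample inhibition plus 3 SD, cut at about 26% in these data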;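 further: 0% = ATP-challenged DMSO wells and 100% = DMSO wells without ATP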
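Assay system – parental CHO cells · Reagent – ATP stimulus · Detection – intracellular calcium via Fluo-8 no-wash fluorescent dye · Evaluation – percent inhibition of ATP-evoked calcium rise, normalized to controls · Controls – ATP wells versus no-ATP DMSO wells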
TAAR1 antag: human TAAR1 antagonists, primary screen, Fluo-8 calcium fluorescence, CHO RD-HGA16 cells. 360,000 tested, 1.5% active. Trace amine-associated receptor 1 (Homo sapiens), Q96RJ0. antagonist. inhibition, % at 3 µM;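 active means inhibition above a per-plate cutoff, the mean inhibition of test compounds on that plate plus 3 SD, cut at about 49% in these data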;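 further: 0% = DMSO plus EC80 beta-PEA response and 100% = DMSO alone without agonist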
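Material: RD-HGA16 CHO cells with stable hTAAR1 and Gα16; Dosing: single nominal final test compound concentration of 3 µM; Schedule: seeding 17-24 h prior, 75-min 37 °C, 30-min RT dye loading; Detection: kinetic Fluo-8 calcium fluorescence measurement; Measure: % inhibition from peak post-agonist over basal fluorescence ratio; Benchmarks: vehicle and agonist controls.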
OX1R antag-2: antagonists of human orexin 1 receptor (OX1R). OX1R-expressing cells, FRET antagonist read-out. inhibition, % at 6.6 µM. 330,000 tested, 1.8% active. AID 485270, 2010; in the data active means inhibition mostly above about 38%, no sharp cut-off; inactive means mostly below about 40%;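 further: 0% = agonist challenge alone and 100% = reference antagonist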
GPR7 antag: GPR7 receptor antagonists, primary screen, cell-based, fluorescence, single concentration. GPR7-expressing cells, fluorescence antagonist assay. inhibition, % at 4.4 µM. 290,000 tested, 1.1% active. AID 1861, 2009; in the data active means inhibition above about 16%, passing the limit was not always enough;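 further: cells stimulated with the agonist NPW; 0% = agonist with vehicle and 100% = vehicle without agonist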
Target sequence (P48145 whole entry, looked up): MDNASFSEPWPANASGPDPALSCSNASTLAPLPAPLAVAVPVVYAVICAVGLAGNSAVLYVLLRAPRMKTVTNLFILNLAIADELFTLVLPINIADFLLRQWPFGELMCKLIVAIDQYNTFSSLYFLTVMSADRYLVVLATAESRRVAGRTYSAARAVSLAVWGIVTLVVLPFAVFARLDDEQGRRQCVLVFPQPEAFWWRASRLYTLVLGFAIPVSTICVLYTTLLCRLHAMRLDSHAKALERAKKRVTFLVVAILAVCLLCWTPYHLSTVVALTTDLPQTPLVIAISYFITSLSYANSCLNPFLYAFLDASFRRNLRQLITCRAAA
nonsel antag count: nonselective antagonists in TAAR1 counter-screen cells, counter-screen for hTAAR1 antagonist project, cell-based, fluorescence, calcium. shares compounds with TAAR1 antag. counterscreen cell line, antagonist mode. inhibition, % at 3 µM. 2,400 tested, 77% active. AID 651780, 2012; in the data active means inhibition above about 22%;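 further: CHO-Ga16 host cells stimulated with ATP at an EC80 level; 0% = agonist EC80 plus vehicle and 100% = vehicle without agonist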
TAAR1 antag conf: human TAAR1 antagonists, retest of hits, confirmation, cell-based, fluorescence | shares compounds with TAAR1 antag | TAAR1-expressing cells, fluorescence antagonist read-out | inhibition, % at 3 µM | 2,400 tested, 40% active | AID 651785, 2012; in the data active means inhibition above about 49%;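 further: CHO-Ga16 host cells challenged with agonist PEA near its EC80; 0% = agonist at EC80 plus vehicle and 100% = vehicle with no agonist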
Ga16 ag counter: calcium activation in Ga16-expressing cells, counter-screen for TAAR1 antagonist project, cell-based, fluorescence; shares compounds with TAAR1 antag; agonist counterscreen; activation, % at 3 µM; 2,400 tested, 18% active; in the data active means activation above about 12%;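 further: 0% = vehicle wells and 100% = saturating stimulus response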
TAAR1 ag count: TAAR1 activation by candidate antagonists – cell-based, fluorescence, counter-screen for TAAR1 antagonist project | 2,400 tested, 2% active | shares compounds with TAAR1 antag | activation, % at 3 µM | AID 651955, 2012 | hTAAR1 cell line, agonist mode; in the data active means activation above about 37%;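 further: CHO cells stably expressing TAAR1 with calcium dye readout; 0% = DMSO vehicle and 100% = full agonist response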
Active calls of the source: *; nt = not tested or not shown.

SMILES	OX1R antag-1	TAAR1 agonist	CHO parental Ca	TAAR1 antag	OX1R antag-2	GPR7 antag	nonsel antag count	TAAR1 antag conf	Ga16 ag counter	TAAR1 ag count
CCc1nc2ccc(C(=O)NCCC(C)C)cn2c1N(CC)CCN(C)C	nt	2	nt	-13	nt	nt	nt	nt	nt	nt
Cc1nn(C)cc1CN(C)C(=O)c1cc(-c2ccccc2)nc2ccc(Br)cc12	-22	17	-26	65*	22	-6	37*	54*	8	8
O=C(NCCn1cc(SCc2ccccc2)c2ccccc21)c1c(F)cccc1F	8	2	70*	85*	36	-4	32*	47	4	-1
COc1ccccc1-c1cc(NC(C)=O)c2ncc(-c3cccc(C(C)=O)c3)n2c1	nt	3	nt	86*	nt	nt	32*	53*	7	3
O=C(CCCSCCCC(=O)NN=Cc1ccccc1)NN=Cc1ccccc1	nt	22	nt	66*	nt	nt	43*	56*	10	44*
COc1ccc(/C=N\NC(=O)c2cc3c(ccc4ccccc43)o2)cc1O	nt	10	nt	57*	nt	12	40*	55*	13*	12
Cc1cc(NC(=O)c2ccc3c(c2)OCCO3)ccc1NC(=O)c1cc2ccccc2o1	-19	23	0	85*	4	0	38*	73*	9	24
COc1cc(C)cc(OC)c1OCC(=O)Nc1cc(C)on1	-23	-2	-17	88*	2	nt	6	2	2	3
CC1CC(C)CN(S(=O)(=O)c2ccc(C(=O)NCc3ccc4c(c3)OCO4)cc2)C1 (stereo not drawn)	-17	1	-6	15	3	4	nt	nt	nt	nt
CCCCn1c(=O)[nH]c2nc3cc(NC(C)=O)ccc3nc2c1=O	-3	2	-6	-17	7	4	nt	nt	nt	nt
O=C(N/N=C/c1ccc(-c2ccc(Cl)c(C(=O)O)c2)o1)c1cc2c(ccc3ccccc32)o1	-11	0	-11	13	10	-2	nt	nt	nt	nt
OC(c1ccccc1)(c1ccccc1)C1CCN(CCCOc2ccccn2)CC1	nt	1	nt	6	nt	nt	nt	nt	nt	nt
CCOc1ccc(CN(C)C(=O)[C@H](Cc2ccccc2)NC(=O)OCc2ccccc2)cc1OC	-15	12	-16	62*	19	2	30*	55*	9	8
C#CCNC[C@@H]1CSCCS(=O)(=O)N1	nt	3	nt	0	nt	nt	nt	nt	nt	nt
O=C(N/N=C/c1ccccc1F)c1cccc(NC(=O)c2ccccc2Cl)c1	-30	18	-22	59*	6	2	29*	53*	10	11
COc1ccc(C(=O)N/N=C/c2ccc3cccc(OCc4ccccc4)c3n2)cc1	-24	13	-35	60*	76*	-7	27*	53*	6	5
Cc1ccc2c(c1)c1c3n2CCN=C3CCC1	-11	18	-13	-3	11	0	nt	nt	nt	nt
Cc1c(NC(=O)C(C)c2ccc(CC(C)C)cc2)c(=O)n(-c2ccccc2)n1C (stereo not drawn)	-5	3	-2	-3	13	-6	nt	nt	nt	nt
O=C1C=C(c2cccc3c2Oc2ccccc2S3)C[C@@H](c2ccc3c(c2)OCO3)C1	nt	5	nt	8	nt	nt	nt	nt	nt	nt
COc1ccccc1N1CCN(C(=O)c2sc3nc(C)nc(N4CCN(c5ccccn5)CC4)c3c2C)CC1	-35	7	-14	55*	35	-22	17	34	4	5
Cc1noc(C)c1C(=O)Nc1nc(-c2cccs2)cs1	-18	8	-20	8	15	nt	nt	nt	nt	nt
Cc1ccccc1NC(=O)C1CCN(S(=O)(=O)c2ccc3c(c2)NC(=O)C(C)S3)CC1 (stereo not drawn)	-36	2	-28	1	17	-5	nt	nt	nt	nt
O=C(/C=C/[C@H]1O[C@@H](n2ccc(=O)[nH]c2=O)[C@H](O)[C@@H]1O)N[C@@H](Cc1ccccc1)C(=O)O	nt	3	nt	-21	nt	nt	nt	nt	nt	nt
O=Cc1ccc([B-](F)(F)F)o1	nt	5	nt	-5	nt	nt	nt	nt	nt	nt
COc1ccc([C@H]2CC(=O)C=C(c3cccc(C(C)C)c3)C2)cc1	-12	9	-14	50*	2	nt	13	18	5	9
SMILES	OX1R antag-1	TAAR1 agonist	CHO parental Ca	TAAR1 antag	OX1R antag-2	GPR7 antag	nonsel antag count	TAAR1 antag conf	Ga16 ag counter	TAAR1 ag count
CCOc1ccc(C(C(=O)NC2CCCC2)N(C(=O)c2snc(C(N)=O)c2N)c2cccc(O)c2)cc1 (stereo not drawn)	24	17	25	99*	14	-12	37*	81*	8	8
Cc1ncccc1C(=O)N1CCCC(c2cc(C(=O)Nc3ccc(C(C)(C)C)cc3)no2)C1 (stereo not drawn)	nt	7	nt	-7	nt	nt	nt	nt	nt	nt
COc1cccc2sc3ccc(C#CC4(O)CCCCC4)cc3c(=O)c12	-27	16	-23	60*	11	-10	22*	31	6	4
CCCCN(C(=O)CSc1nnc(-c2ccccc2)o1)c1c(N)n(CCC)c(=O)[nH]c1=O	6	1	-15	2	14	nt	nt	nt	nt	nt
Oc1ccccc1OCc1nc2ccccc2s1	6	3	1	-4	6	19	nt	nt	nt	nt
O=c1[nH][nH]c2c1[C@H](c1ccc(Cl)cc1)O[C@H](C1CC1)C2	nt	6	nt	-28	nt	nt	nt	nt	nt	nt
CC(C)N(C)c1ncnc2c1ncn2[C@H]1CN(Cc2ccc(Cl)cc2)C[C@@H](CO)O1	nt	2	nt	-16	nt	nt	nt	nt	nt	nt
O=C(CSc1ccc([N+](=O)[O-])cc1)NCC1CCCCC1	-10	16	-8	105*	25	-6	9	11	2	2
